Test results reported in ChEMBL document CHEMBL3612001, “Design and discovery of 2-(4-(1H-tetrazol-5-yl)-1H-pyrazol-1-yl)-4-(4-phenyl)thiazole derivatives as cardiotonic agents via inhibition of PDE3” (Bioorg Med Chem, 2015).

Experiments:
[1] = tested on: Cardiac atrium; assay: Cardiotonic activity in reserpine-pretreated and spontaneously beating rat atria assessed as inotropic activity by measuring contractile force at 10 uM (reference value: 100%); format: functional
How it was run: (§1)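 Male Wistar rats (250–350 g) given reserpine 5 mg/kg ip 24 h before euthanasia under thiopental 80 mg/kg ip. Whole atria mounted in Krebs–Henseleit (95% O2/5% CO2, 35–37 °C, pH 7.35–7.45) at ~0.5 g resting tension, equilibrated 40–50 min. Used only if unresponsive to tyramine 1.5 μM. Compound added cumulatively (1–100 μM). Isometric force and rate recorded, six atria per compound.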

[2] = tested on: Mus musculus; assay: Toxicity in Swiss albino mouse assessed as changes in albumin level at 100 mg/kg, po dosed once orally for 28 days (reference value: 2.78 +/- 1.82 g/dL); format: organism-based; conditions: in vivo, 672 h
[3] = tested on: Mus musculus; assay: Toxicity in Swiss albino mouse assessed as changes in ALP level at 1 mg/kg, po dosed once orally for 28 days (reference value: 132.4 +/- 6.26 U/L); format: organism-based; conditions: in vivo, 672 h
[4] = tested on: Mus musculus; assay: Toxicity in Swiss albino mouse assessed as changes in body weight at 100 mg/kg, po dosed once orally for 28 days (reference value: 31.2 +/- 1.6g); format: organism-based; conditions: in vivo, 672 h
[5] = tested on: Mus musculus; assay: Toxicity in Swiss albino mouse assessed as changes in SGPT level at 1 mg/kg, po dosed once orally for 28 days (reference value: 41.46 +/- 17.25 U/L); format: organism-based; conditions: in vivo, 672 h
[6] = tested on: Mus musculus; assay: Toxicity in Swiss albino mouse assessed as changes in SGPT level at 100 mg/kg, po dosed once orally for 28 days (reference value: 41.46 +/- 17.25 U/L); format: organism-based; conditions: in vivo, 672 h
[7] = tested on: Mus musculus; assay: Toxicity in Swiss albino mouse assessed as changes in triglycerides level at 0.1 mg/kg, po dosed once orally for 28 days (reference value: 263.69 +/- 3.38 mg/dL); format: organism-based; conditions: in vivo, 672 h
[8] = tested on: Mus musculus; assay: Toxicity in Swiss albino mouse assessed as changes in triglycerides level at 10 mg/kg, po dosed once orally for 28 days (reference value: 263.69 +/- 3.38 mg/dL); format: organism-based; conditions: in vivo, 672 h
[9] = tested on: Mus musculus; assay: Toxicity in Swiss albino mouse assessed as changes in triglycerides level at 1 mg/kg, po dosed once orally for 28 days (reference value: 263.69 +/- 3.38 mg/dL); format: organism-based; conditions: in vivo, 672 h
[10] = tested on: Cardiac atrium; assay: Toxic cardiotonic activity in reserpine-pretreated and spontaneously beating rat atria assessed as chronotropic activity by measuring contractile frequency rate at 100 uM (reference value: 100%); format: toxicity; how it was run: as §1
[11] = tested on: Mus musculus; assay: Toxicity in Swiss albino mouse up to 1000 mg/kg, po dosed as single acute dose; format: organism-based; conditions: in vivo
[12] = tested on: Mus musculus; assay: Toxicity in Swiss albino mouse assessed as changes in haemoglobin level at 100 mg/kg, po dosed once orally for 28 days (reference value: 13.87 +/- 0.46 g/dL); format: organism-based; conditions: in vivo, 672 h
[13] = tested on: Mus musculus; assay: Toxicity in Swiss albino mouse assessed as changes in absolute and relative organ weight at 100 mg/kg, po dosed once orally for 28 days; format: organism-based; conditions: in vivo, 672 h
How it was run: (§2)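 Sub-acute oral study in Swiss albino mice, 20–25 g, 3 male + 3 female per group, 7-day acclimatisation, 22 ± 5 °C, 12 h light/dark cycle, standard feed and water ad libitum. Compound dissolved in DMSO, suspended in 0.7% CMC, given orally once daily for 28 days at 0.1, 1, 10 or 100 mg/kg, against vehicle controls. Animals observed throughout; gross pathology with absolute and relative organ weights at end; n = 6.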

[14] = tested on: Mus musculus; assay: Toxicity in Swiss albino mouse assessed as changes in creatinine level at 100 mg/kg, po dosed once orally for 28 days (reference value: 0.04 +/- 0.37 mg/dL); format: organism-based; conditions: in vivo, 672 h
[15] = tested on: Mus musculus; assay: Toxicity in Swiss albino mouse assessed as changes in total protein level at 1 mg/kg, po dosed once orally for 28 days (reference value: 3.45 +/- 0.45 […]); format: organism-based; conditions: in vivo, 672 h
[16] = tested on: Mus musculus; assay: Toxicity in Swiss albino mouse assessed as changes in haemoglobin level at 0.1 mg/kg, po dosed once orally for 28 days (reference value: 13.87 +/- 0.46 g/dL); format: organism-based; conditions: in vivo, 672 h
[17] = tested on: Mus musculus; assay: Toxicity in Swiss albino mouse assessed as changes in creatinine level at 1 mg/kg, po dosed once orally for 28 days (reference value: 0.04 +/- 0.37 mg/dL); format: organism-based; conditions: in vivo, 672 h
[18] = tested on: Mus musculus; assay: Toxicity in Swiss albino mouse assessed as changes in cholesterol level at 100 mg/kg, po dosed once orally for 28 days (reference value: 138.43 +/- 1.52 mg/dL); format: organism-based; conditions: in vivo, 672 h
[19] = tested on: Cardiac atrium; assay: Toxic cardiotonic activity in reserpine-pretreated and spontaneously beating rat atria assessed as chronotropic activity by measuring contractile frequency rate at 1 uM (reference value: 100%); format: toxicity; how it was run: as §1
[20] = tested on: Mus musculus; assay: Toxicity in Swiss albino mouse assessed as changes in total protein level at 10 mg/kg, po dosed once orally for 28 days (reference value: 3.45 +/- 0.45 […]); format: organism-based; conditions: in vivo, 672 h
[21] = tested on: Mus musculus; assay: Toxicity in Swiss albino mouse assessed as changes in creatinine level at 10 mg/kg, po dosed once orally for 28 days (reference value: 0.04 +/- 0.37 mg/dL); format: organism-based; conditions: in vivo, 672 h
[22] = tested on: Mus musculus; assay: Toxicity in Swiss albino mouse assessed as changes in total protein level at 0.1 mg/kg, po dosed once orally for 28 days (reference value: 3.45 +/- 0.45 […]); format: organism-based; conditions: in vivo, 672 h
[23] = tested on: Mus musculus; assay: Toxicity in Swiss albino mouse assessed as changes in body weight at 10 mg/kg, po dosed once orally for 28 days (reference value: 31.2 +/- 1.6g); format: organism-based; conditions: in vivo, 672 h
[24] = tested on: Cardiac atrium; assay: Cardiotonic activity in reserpine-pretreated and spontaneously beating rat atria assessed as inotropic activity by measuring contractile force at 1 uM (reference value: 100%); format: functional; how it was run: as §1
[25] = tested on: Mus musculus; assay: Toxicity in Swiss albino mouse assessed as changes in morbidity at 100 mg/kg, po dosed once orally for 28 days; format: organism-based; conditions: in vivo, 672 h; how it was run: as §2
[26] = tested on: Mus musculus; assay: Toxicity in Swiss albino mouse assessed as changes in albumin level at 0.1 mg/kg, po dosed once orally for 28 days (reference value: 2.78 +/- 1.82 g/dL); format: organism-based; conditions: in vivo, 672 h

Fc1ccc(-c2csc(-n3cc(-c4nnn[nH]4)cn3)n2)cc1
Activity [1]: 129%
Activity [2]: 2.59 g/dL
Activity [3]: 136.6 U/L
Activity [4]: 33 g
Activity [5]: 41.34 U/L
Activity [6]: 42.1 U/L
Activity [7]: 254.1 mg/dL
Activity [8]: 251.86 mg/dL
Activity [9]: 247.26 mg/dL
Activity [10]: 123%
Activity [11]: Non-toxic
Activity [12]: 15.24 g/dL
Activity [13]: Non-toxic
Activity [14]: 0.05 mg/dL
Activity [15]: 3.64 g/dL
Activity [16]: 14.5 g/dL
Activity [17]: 0.04 mg/dL
Activity [18]: 134.3 mg/dL
Activity [19]: 108%
Activity [20]: 4.12 g/dL
Activity [21]: 0.04 mg/dL
Activity [22]: 3.96 g/dL
Activity [23]: 32.62 g
Activity [24]: 110%
Activity [25]: Non-toxic
Activity [26]: 2.89 g/dL
